The test system of data set [1] is Trypanosoma cruzi. The data set is described as follows: Anti-trypanosomal activity against Trypanosoma cruzi IRHOD/CO/2008/SN3 epimastigotes after 72 hrs by Neubauer hemocytometric method. In kind it is functional, organism-based. The note with it: IRHOD/CO/2008/SN3, 72 h.
Data set [2] deals with Trypanosoma cruzi. Put plainly: Anti-trypanosomal activity against Trypanosoma cruzi IRHOD/CO/2008/SN3 amastigotes infected in African green monkey Vero cells after 72 hrs by Giemsa-staining based microscopic analysis. In kind it is functional, organism-based. Conditions: IRHOD/CO/2008/SN3, Vero.
In another data set the test system is Vero. Put plainly: Cytotoxicity against African green monkey Vero cells after 72 hrs by propidium iodide/fluorescein diacetate staining based flow cytometry. In kind it is cell-based. Conditions: Chlorocebus sabaeus. (In general: In flow cytometry, cells or beads pass a laser one at a time.)
A short description of data set [3]: Selectivity index, ratio of IC50 for African green monkey Vero cells to IC50 for Trypanosoma cruzi IRHOD/CO/2008/SN3 epimastigotes. In kind it is toxicity. The note with it: read-out: Ratio IC50.
Data set [4] is described as follows: Selectivity index, ratio of IC50 for African green monkey Vero cells to IC50 for Trypanosoma cruzi IRHOD/CO/2008/SN3 amastigotes infected in African green monkey Vero cells. In kind it is toxicity. The note with it: read-out: Ratio IC50.
In data set [5] the test system is Trypanosoma cruzi. The data set is described as follows: Potency index, ratio benznidazole IC50 to test compound IC50 for anti-trypanosomal activity against Trypanosoma cruzi IRHOD/CO/2008/SN3 amastigotes infected in African green monkey Vero cells. The data set is classed as functional. An outline of the steps: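 Vero cells were grown in RPMI with 10% inactivated FBS at 37 °C in 5% CO2. They were seeded at 1 × 10⁴ cells/well on coverslips, cultured for 2 days, then infected with metacyclic T. cruzi at 10:1 for 24 h and washed. Compounds at 1, 10, 25 and 50 were added for 72 h. Amastigotes in methanol-fixed, Giemsa-stained preparations were counted against untreated cultures.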

Data set [6] deals with Trypanosoma cruzi. The data set is described as follows: Inhibition of PFK in Trypanosoma cruzi IRHOD/CO/2008/SN3 epimastigotes assessed as change in succinate excretion at IC25 after 96 hrs by 1H NMR analysis relative to control. The arrangement: scale not given: the % may be the effect or the level left. An outline of the steps: (§1)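 SN3 epimastigotes (starting at 5 × 10⁵ cells/mL) were incubated with compound for 96 h at 28 °C, alongside drug-free control cultures. Cells were pelleted at 400 g for 10 min. Excreted end products in the supernatant were identified and quantified by ¹H NMR against a DSS reference signal, and compared with the controls.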

Data set [7] concerns Trypanosoma cruzi. The data set is described as follows: Inhibition of PFK in Trypanosoma cruzi IRHOD/CO/2008/SN3 epimastigotes assessed as change in pyruvate excretion at IC25 after 96 hrs by 1H NMR analysis relative to control. The arrangement: scale not given: the % may be the effect or the level left. The gist of the method:
as §1

Data set [8] concerns Trypanosoma cruzi. The data set is described as follows: Inhibition of PFK in Trypanosoma cruzi IRHOD/CO/2008/SN3 epimastigotes assessed as change in acetate excretion at IC25 after 96 hrs by 1H NMR analysis relative to control. The arrangement: scale not given: the % may be the effect or the level left. The gist of the method:
as §1

The subject of data set [9] is Trypanosoma cruzi. Put plainly: Inhibition of PFK in Trypanosoma cruzi IRHOD/CO/2008/SN3 epimastigotes assessed as change in L-alanine excretion at IC25 after 96 hrs by 1H NMR analysis relative to control. The arrangement: scale not given: the % may be the effect or the level left. An outline of the steps:
as §1

In data set [10] the test system is Trypanosoma cruzi. The data set is described as follows: Inhibition of PFK in Trypanosoma cruzi IRHOD/CO/2008/SN3 epimastigotes assessed as change in D-lactate excretion at IC25 after 96 hrs by 1H NMR analysis relative to control. The arrangement: scale not given: the % may be the effect or the level left. An outline of the steps:
as §1

Data set [11] can be described thus: Inhibition of Trypanosoma cruzi apoenzyme form of PFK.
Data set [12] concerns Trypanosoma cruzi. The data set is described as follows: Potency index, ratio benznidazole IC50 to test compound IC50 for anti-trypanosomal activity against Trypanosoma cruzi IRHOD/CO/2008/SN3 epimastigotes. In kind it is functional. An outline of the steps:
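Epimastigotes of the SN3 strain were grown in TLM with 10% inactivated FBS at 28 °C in air. Compounds or benznidazole, dissolved in PEG:EtOH (7:3), were added at final levels of 1, 10, 25 and 50 and left for 72 h. Parasites were counted by haemocytometer. IC50 for 50% growth inhibition was fitted by PROBIT, and values are the mean of three experiments.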

These results are taken from ChEMBL document CHEMBL4480385, “Design, synthesis and molecular docking studies of novel N-arylsulfonyl-benzimidazoles with anti Trypanosoma cruzi activity” (Eur J Med Chem, 2019).

Usually IC50 stands for the concentration that gives 50% inhibition. The term pIC50 denotes the negative decadic logarithm of the IC50, by convention in mol/L.

Turning to `CC(=O)Nc1ccc(S(=O)(=O)n2cnc3ccccc32)cc1`, the IC50 with Trypanosoma cruzi [1] came to 7.2 µM; with Trypanosoma cruzi [2], 10.1 µM; in the data set on Vero, 468 µM. Further, the selectivity ratio is 65.4 in data set [3] and 45.9 in data set [4]. In addition, in the data set with Trypanosoma cruzi [5], the “Ratio IC50” value is recorded as 2. The Activity with Trypanosoma cruzi [6] came to 28.3%; with Trypanosoma cruzi [7], 2.38%; with Trypanosoma cruzi [8], 12.3%; with Trypanosoma cruzi [9] it was 6.8%; in the data set with Trypanosoma cruzi [10] it was 25.5%. The pIC50 in [11] is 3.86.
With `O=[N+]([O-])c1cccc(S(=O)(=O)n2cnc3ccccc32)c1`, the IC50 in the data set on Trypanosoma cruzi [1] worked out at 4.6 µM; with Trypanosoma cruzi [2] it was 15.9 µM; with Vero, 648 µM. Further, the selectivity ratio is 141 in data set [3] and 40.6 in [4]. For the same molecule, the “Ratio IC50” value in the data set with Trypanosoma cruzi [12] is given as 3 - 5. The Activity was -33.2% in the data set with Trypanosoma cruzi [6]; -30.2% in the data set with Trypanosoma cruzi [7]; -16.6% in the data set on Trypanosoma cruzi [8]; -22.7% in the data set on Trypanosoma cruzi [9]; -3.97% in the data set with Trypanosoma cruzi [10]. Also, the pIC50 in data set [11] was determined as 3.66.
Turning to `Cc1cc(C)c(C)c(S(=O)(=O)n2cnc3ccccc32)c1C`, the IC50 was found to be 2.2 µM in the data set on Trypanosoma cruzi [1], 19 µM in the data set with Trypanosoma cruzi [2] and 205 µM in the data set with Vero. The selectivity ratio was 91.7 in data set [3] and 10.8 in [4]. Also, the “Ratio IC50” value with Trypanosoma cruzi [12] is on record as 3 - 5. In addition, the Activity with Trypanosoma cruzi [6] was -7.22%; in the data set on Trypanosoma cruzi [7], 10.9%; in the data set on Trypanosoma cruzi [8], 12%; with Trypanosoma cruzi [9], 10.4%; in the data set on Trypanosoma cruzi [10], 26.4%. The molecule further showed a pIC50 in [11] of 3.34.
